# Bioassay records as filed in PubChem BioAssay.
# Most compounds without a hit are left out; they make up all but 3.1% or so of the library.
# hERG protect – hERG rescue from dofetilide block, primary screen, cell-based, CHO-hERG, FluxOR thallium flux, dofetilide IC70; dofetilide IC70 present; AID 1511, 2009; activation (rescue from dofetilide block), less the hit threshold, % at 10 µM; actives 0.51% (n = 310,000);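 active means activation above the mean of controls blocked by dofetilide plus 5 SD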;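 further: thallium influx through hERG after potassium depolarization seen as dye fluorescence rise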
# KCNK3 inh – human KCNK3 channel inhibitors, primary screen, CHO cells, FluxOR thallium flux, B-score | Potassium channel subfamily K member 3 (Homo sapiens), O14649 | FluxOR fluorescence; stronger effect = lower value | B-score at 10 µM | actives 0.84% (n = 340,000);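 active means B-score under library mean minus 4 SD, starting fluorescence ratio at most library mean plus 5 SD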;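 further: more negative B-score means stronger inhibition of thallium flux through KCNK3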
# KCNQ1 act – potentiators or activators of KCNQ1 channel, primary screen, cell-based, thallium flux, high-throughput | CHO-K1 KCNQ1, thallium flux FluxOR fluorescence; stronger effect = higher value | B-score at 10 µM | actives 0.35% (n = 310,000);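 active means fluorescence ratio B-score, a plate-corrected score, at least three library SD, with initial intensity B-score within 5 SD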
#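 System: CHO-K1 cells stably expressing KCNQ1 / Medium: assay buffer for compound exposure, DMSO matched across wells / Reagent: thallium- and potassium-containing depolarizing buffer / Compound: one concentration, matched DMSO / Incubation: 20 min compound pretreatment at room temperature / Measured by: kinetic FluxOR fluorescence, 10 s baseline plus 110 s post-stimulus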
# KCNK9 inh – KCNK9 potassium channel inhibitors, primary screen, HEK293 cells, thallium flux; Potassium channel subfamily K member 9 (Homo sapiens), Q9NPC2; FluxOR thallium flux fluorescence; stronger effect = lower value; B-score at 10 µM; actives 1.2% (n = 310,000); AID 488922, 2010;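 active means ratio B-score over 3 SD below the library mean, with starting fluorescence within 5 SD of its mean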;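 further: negative B-score means less thallium flux so channel inhibition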
# Target sequence (Q9NPC2 whole entry, looked up): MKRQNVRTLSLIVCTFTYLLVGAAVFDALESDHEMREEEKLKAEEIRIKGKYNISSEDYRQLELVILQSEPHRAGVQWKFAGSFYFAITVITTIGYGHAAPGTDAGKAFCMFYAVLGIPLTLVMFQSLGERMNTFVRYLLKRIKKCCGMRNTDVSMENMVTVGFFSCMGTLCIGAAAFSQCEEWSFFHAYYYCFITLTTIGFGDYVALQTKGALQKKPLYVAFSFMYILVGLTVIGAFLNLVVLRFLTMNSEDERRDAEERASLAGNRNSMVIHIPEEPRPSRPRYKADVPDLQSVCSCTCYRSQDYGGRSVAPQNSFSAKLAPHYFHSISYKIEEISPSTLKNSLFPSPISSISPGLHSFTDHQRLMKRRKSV
# KCNQ1 inh – inhibitors of human KCNQ1 channel, primary screen, cell-based, thallium flux, high-throughput; Potassium voltage-gated channel subfamily KQT member 1 (Homo sapiens), P51787; CHO-K1 KCNQ1, FluxOR thallium flux fluorescence; stronger effect = higher value; B-score at 10 µM; actives 1.3% (n = 310,000); AID 2642, 2010;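 active means compounds whose thallium flux B-score, printed positive for inhibition, exceeds three library SD while starting fluorescence stays within three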;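 further: channel opened by potassium depolarization with thallium stimulus after 20 min compound exposure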
# KCNK3 confirm – retest of human KCNK3 channel inhibitors, confirmation, CHO cells, FluxOR thallium flux, triplicate | AID 651638, 2012 | shares compounds with KCNK3 inh | ratio percent of control, % at 10 µM | actives 99% (n = 2,400) | FluxOR fluorescence; 0% buffer, 100% carvedilol maximal block;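 active means ratio percent of control, averaged over triplicates, above buffer control mean plus 5 SD, cut at about 64% in these data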;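 further: ratio is the fluorescence rise from min to max over baseline after thallium stimulus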
# KCNK3 uninduced – thallium flux inhibition in non-induced cells, primary screen, counter-screen for KCNK3 inhibitor project, cell-based, non-induced KCNK3 line, FluxOR thallium, triplicate | AID 651747, 2012 | actives 40% (n = 2,400) | thallium flux ratio (lower = more inhibition) at 10 µM | non-induced KCNK3 parental cells; stronger effect = lower value | shares compounds with KCNK3 inh;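 active means thallium flux ratio, averaged over three wells, more than 5 SD below the buffer control mean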;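 further: host cells are CHO cells without KCNK3 induction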
# A number is an active result; n = inactive; x = no result shown.
SMILES,hERG protect,KCNK3 inh,KCNQ1 act,KCNK9 inh,KCNQ1 inh,KCNK3 confirm,KCNK3 uninduced
COc1ccccc1C(=O)Nc1c(C(=O)N(CCN(C)C)Cc2ccco2)oc2ccccc12,n,-11,n,n,n,125,0.14
O=C(CSc1nc(N2CCOCC2)nc(N2CCOCC2)n1)Nc1ccccc1F,n,n,n,n,n,x,x
CN(Cc1ccccc1)c1oc(COc2ccccc2F)nc1C#N,n,-13,n,n,n,115,0.14
CC1=C(C(=O)OC(C)C)C(c2cn(-c3ccccc3)nc2-c2cccs2)NC(=O)N1 (stereo unspecified),n,-9.45,n,n,n,87.0,n
O=C(COc1cccc2ccccc12)N1c2ccccc2CCc2ccccc21,n,-13,n,n,n,120,0.15
CCSc1nc2c(c(-c3ccc(C)o3)c1C#N)CCCC2,n,-8.8,n,-6.69,n,95.7,n
Cc1cc(C)cc(NC(=S)N(CCN2CCCCC2)Cc2ccco2)c1,n,-8.9,n,n,n,90,n
Cc1nc(N2CCN(C(=O)c3cccs3)CC2)c2c3c(sc2n1)CCCC3,n,-10,n,n,n,92,n
CCOc1cc(C2C(C(=O)OC)=C(C)N=C3SCCC(=O)N32)ccc1OC(C)=O (stereo unspecified),n,n,n,n,n,x,x
COc1ccc(CN2CCN(CCc3ccccc3)C(CCO)C2)c(Cl)c1OC (stereo unspecified),n,-9.9,n,n,n,85,n
CCOC(=O)[C@H]1[C@H]2COc3ccc(Cl)cc3[C@@H]2N2C(=O)[C@@H](C)NC(=O)[C@@]12C,x,n,x,x,x,x,x
N#Cc1nc(COc2ccccc2F)oc1NCCc1ccccc1,n,-10,n,n,n,102,n
O=C(Nc1cccc(NC(=O)c2cccs2)c1)c1cccnc1,n,-9.26,n,n,n,89.0,n
COc1ccccc1C(=O)N/C(=C\c1cn(S(=O)(=O)N(C)C)c2ccccc12)C(=O)N1CCOCC1,n,n,n,n,n,x,x
Cn1c(=O)n(CCCOc2ccc(Cl)cc2)c2ccccc21,n,-8.7,n,n,n,100,n
CCOC1C(=O)NC(=O)N1Cc1ccccc1 (stereo unspecified),n,-9.33,n,n,n,81.0,n
Cc1ccc(NC(=O)CSc2nnc(C3CC3)n2N)cc1S(=O)(=O)N1CCOCC1,n,n,n,n,n,x,x
Cc1ccc(C2Nc3ccc4ccccc4c3C3=C2C(=O)CC(C)(C)C3)o1 (stereo unspecified),n,-9,n,n,n,105,n
O=C(Nc1cccc(O)c1)c1cccc(NC(=O)c2cccs2)c1,n,-12.6,n,-7.99,n,110.0,n
Cc1nc(SC2CC(=O)N(c3cc(Cl)cc(Cl)c3)C2=O)nc2c1CCCC2 (stereo unspecified),n,-9.8,n,n,n,105,0.16
COc1ccc(NC(=O)Nc2cccc3c2O[C@H](CN(C)C(=O)Nc2c(C)noc2C)[C@@H](C)CN([C@H](C)CO)C3=O)cc1,x,n,x,x,x,x,x
Cn1cccc1C1C=C(c2ccc(C(C)(C)C)cc2)Nc2ncnn21 (stereo unspecified),n,-9.14,n,n,n,110.7,n
O=[N+]([O-])c1cccc(C2NCC(c3ccccc3Cl)c3c2[nH]c2ccccc32)c1 (stereo unspecified),n,-9.5,n,-8.1,7,125,0.14
O=C(Nc1cccc(S(=O)(=O)N2CCCCC2)c1)C1CCN(C(=O)c2ccc(Cl)cc2)CC1,x,n,x,x,x,x,x
Cc1ccccc1OCCSc1nc(N(C)C)nc(N(C)C)n1,n,n,n,n,n,x,x
SMILES,hERG protect,KCNK3 inh,KCNQ1 act,KCNK9 inh,KCNQ1 inh,KCNK3 confirm,KCNK3 uninduced
COc1ccc(C(=O)NC(C)c2cnn(-c3ccccn3)c2C)o1 (stereo unspecified),n,n,n,n,n,x,x
Cc1cccc(/C(N)=N/OC(=O)c2cccc3ccccc23)c1,n,-9.25,n,n,n,91.7,n
CS(=O)(=O)/C(C#N)=C/c1c(-c2ccccc2)nc2n1CCS2,n,n,n,n,n,x,x
CCOc1cc(C(=S)N2CCOCC2)ccc1OC(=O)c1cccc(C)c1,n,-9.1,n,n,n,113.7,n
COc1ccc(OC)c(C2=NS(=O)(=O)N(C)C(C(=O)Nc3cccc(C(C)=O)c3)=C2)c1,n,-8.8,n,n,n,122,0.15
Cc1ccccc1NS(=O)(=O)c1cc(C(=O)N2CCc3ccccc3C2)ccc1C,n,n,n,n,n,x,x
COc1ccc(CCN(Cc2nc(-c3ccccc3)no2)Cc2nc(-c3ccccc3)no2)cc1OC,n,-9.15,n,n,n,91.7,n
Cc1ccc(CNCC2CCCO2)s1 (stereo unspecified),n,n,n,n,n,x,x
CCCCC1CCC(C(=O)N(CCCC)c2c(N)n(CCCC)c(=O)[nH]c2=O)CC1 (stereo unspecified),n,n,n,n,n,x,x
c1ccc(SCc2cc(-c3ccccc3)no2)cc1,n,-10,n,n,n,100,n
O=C(CSc1nc2ccccc2c(=O)n1CC1CCCO1)Nc1ccccc1Cl (stereo unspecified),n,-12,n,-7.6,n,104,n
Cc1cc(C)cc(-n2ncc3c2CCCC3NC(=O)c2ccccc2N2CCOCC2)c1 (stereo unspecified),n,n,n,n,n,x,x
CC(=O)C1=C(C)NC(SCC(=O)c2ccc(Cl)c(Cl)c2)=C(C#N)C1c1ccco1 (stereo unspecified),n,-11,n,-7.8,n,125,0.16
Cc1ccc(C(=O)Nc2cccc3cccnc23)cc1C,n,-9.91,n,n,n,94.7,n
COc1ccc(OCCNC(=O)Nc2cc(F)c(F)cc2Cl)cc1,n,n,n,n,n,x,x
N#Cc1ncccc1CCc1cccc(Cl)c1,n,n,n,n,n,x,x
CC(C)OP(=O)(OC(C)C)C(O)c1ccc(N(C)C)cc1 (stereo unspecified),n,n,n,n,n,x,x
